Source: ChEMBL document CHEMBL1641460, “Potent and selective thiophene urea-templated inhibitors of S6K” (Bioorg Med Chem Lett, 2011)
Values after ≈ are worked out from the molar mass of the structure shown.

Key:
[1] = target: T1, Ribosomal protein S6 kinase beta-1 (Homo sapiens, UniProt P23443); assay: Inhibition of S6K1
[2] = Kinetic solubility of the compound in 50 mM phosphate buffer at pH 6.5; type: physicochemical
[3] = target: Voltage-gated inwardly rectifying potassium channel KCNH2 (Homo sapiens, UniProt Q12809); assay: Displacement of labeled dofetilide from human ERG
Chain of Voltage-gated inwardly rectifying potassium channel KCNH2 (Q12809 whole entry): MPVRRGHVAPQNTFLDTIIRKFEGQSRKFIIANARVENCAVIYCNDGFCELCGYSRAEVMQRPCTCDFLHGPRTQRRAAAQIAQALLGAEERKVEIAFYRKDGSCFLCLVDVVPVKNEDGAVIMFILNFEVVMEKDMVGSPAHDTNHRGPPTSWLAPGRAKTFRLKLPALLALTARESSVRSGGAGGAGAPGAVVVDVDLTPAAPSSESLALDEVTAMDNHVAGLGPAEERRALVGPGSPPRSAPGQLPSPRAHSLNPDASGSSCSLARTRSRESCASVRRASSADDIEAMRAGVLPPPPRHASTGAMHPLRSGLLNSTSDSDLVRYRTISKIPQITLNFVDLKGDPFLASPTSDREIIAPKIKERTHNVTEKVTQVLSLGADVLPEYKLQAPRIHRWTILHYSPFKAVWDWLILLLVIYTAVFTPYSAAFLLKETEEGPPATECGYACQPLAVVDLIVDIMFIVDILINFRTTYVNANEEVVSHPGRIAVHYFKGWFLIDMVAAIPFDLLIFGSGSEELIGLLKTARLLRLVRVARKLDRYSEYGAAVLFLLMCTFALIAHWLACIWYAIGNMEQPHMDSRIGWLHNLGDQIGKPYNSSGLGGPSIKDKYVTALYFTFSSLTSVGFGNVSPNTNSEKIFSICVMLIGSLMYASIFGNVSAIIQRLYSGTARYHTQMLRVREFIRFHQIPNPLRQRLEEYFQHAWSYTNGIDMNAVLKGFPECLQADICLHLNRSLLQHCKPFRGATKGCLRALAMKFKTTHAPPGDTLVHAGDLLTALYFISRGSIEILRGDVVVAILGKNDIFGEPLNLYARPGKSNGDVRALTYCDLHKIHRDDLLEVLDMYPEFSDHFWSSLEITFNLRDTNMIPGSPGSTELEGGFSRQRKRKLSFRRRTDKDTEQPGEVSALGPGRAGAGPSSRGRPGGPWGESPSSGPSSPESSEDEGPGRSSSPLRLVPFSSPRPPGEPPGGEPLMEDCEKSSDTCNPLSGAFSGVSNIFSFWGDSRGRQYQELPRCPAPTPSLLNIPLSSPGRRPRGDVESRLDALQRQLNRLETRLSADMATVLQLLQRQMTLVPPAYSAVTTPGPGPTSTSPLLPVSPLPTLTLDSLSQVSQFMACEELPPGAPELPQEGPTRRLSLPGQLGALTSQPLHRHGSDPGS

CYP2C9 = CYP2C9 (Homo sapiens, UniProt P11712); assay: Inhibition of CYP2C9 at 3 uM by LC/MS/MS analysis; type: ADME
Chain of CYP2C9 (P11712 whole entry): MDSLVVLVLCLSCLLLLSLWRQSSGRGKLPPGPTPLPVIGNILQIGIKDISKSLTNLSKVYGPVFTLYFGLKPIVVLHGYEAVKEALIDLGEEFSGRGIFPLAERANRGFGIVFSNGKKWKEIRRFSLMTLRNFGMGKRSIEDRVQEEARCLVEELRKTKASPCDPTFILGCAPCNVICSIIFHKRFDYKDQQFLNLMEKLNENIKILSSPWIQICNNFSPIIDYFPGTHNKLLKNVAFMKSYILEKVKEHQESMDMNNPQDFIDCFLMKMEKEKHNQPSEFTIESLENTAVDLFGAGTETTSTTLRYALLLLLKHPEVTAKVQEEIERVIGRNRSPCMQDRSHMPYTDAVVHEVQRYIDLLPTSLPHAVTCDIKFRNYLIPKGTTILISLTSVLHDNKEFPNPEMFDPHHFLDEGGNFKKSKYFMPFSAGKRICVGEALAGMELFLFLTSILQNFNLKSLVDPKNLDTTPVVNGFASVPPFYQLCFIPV

CYP3A4 = CYP3A4 (Homo sapiens, UniProt P08684); assay: Inhibition of CYP3A4 at 3 uM by LC/MS/MS analysis; type: ADME
Chain of CYP3A4 (P08684 whole entry): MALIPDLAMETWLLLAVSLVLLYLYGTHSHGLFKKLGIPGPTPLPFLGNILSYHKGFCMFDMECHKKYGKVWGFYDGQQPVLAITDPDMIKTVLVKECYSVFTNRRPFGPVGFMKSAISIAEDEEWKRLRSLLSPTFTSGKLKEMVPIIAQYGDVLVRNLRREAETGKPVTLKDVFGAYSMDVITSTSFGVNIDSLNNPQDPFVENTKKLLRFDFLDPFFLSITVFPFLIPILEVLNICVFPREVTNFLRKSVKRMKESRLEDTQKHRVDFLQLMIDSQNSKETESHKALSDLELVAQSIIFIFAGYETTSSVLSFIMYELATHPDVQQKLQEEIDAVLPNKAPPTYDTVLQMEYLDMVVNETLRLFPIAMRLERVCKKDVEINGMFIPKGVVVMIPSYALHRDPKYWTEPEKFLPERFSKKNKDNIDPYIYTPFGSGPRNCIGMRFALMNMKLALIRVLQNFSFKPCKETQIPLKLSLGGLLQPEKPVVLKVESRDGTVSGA

[4] = Half life in human liver microsomes at 1 uM by LC/MS/MS analysis; type: ADME, Microsome
Method in brief: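 Test compound incubated with human liver microsomes to measure Phase I metabolic stability. Remaining compound quantified by LC/MS/MS, and stability reported as half-life (T1/2) in minutes.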

CYP2D6 = CYP2D6 (Homo sapiens, UniProt P10635); assay: Inhibition of CYP2D6 at 3 uM by LC/MS/MS analysis; type: ADME
Chain of CYP2D6 (P10635 whole entry): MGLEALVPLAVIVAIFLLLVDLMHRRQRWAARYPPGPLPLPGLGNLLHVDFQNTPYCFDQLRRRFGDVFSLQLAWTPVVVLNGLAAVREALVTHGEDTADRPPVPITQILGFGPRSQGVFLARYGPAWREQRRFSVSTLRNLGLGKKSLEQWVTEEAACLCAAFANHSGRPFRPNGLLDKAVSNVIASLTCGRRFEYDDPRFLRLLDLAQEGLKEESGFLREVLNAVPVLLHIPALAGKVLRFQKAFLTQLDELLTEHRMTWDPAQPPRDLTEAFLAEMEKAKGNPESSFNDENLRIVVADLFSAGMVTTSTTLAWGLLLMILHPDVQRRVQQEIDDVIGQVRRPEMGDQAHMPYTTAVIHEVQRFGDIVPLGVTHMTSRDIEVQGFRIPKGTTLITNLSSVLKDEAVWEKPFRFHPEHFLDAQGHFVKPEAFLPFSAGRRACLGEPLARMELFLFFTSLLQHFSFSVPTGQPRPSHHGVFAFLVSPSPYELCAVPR

CYP1A2 = target: T2, CYP1A2 (Homo sapiens, UniProt P05177); assay: Inhibition of CYP1A2 at 3 uM by LC/MS/MS analysis; type: ADME
T2 sequence (P05177 whole entry): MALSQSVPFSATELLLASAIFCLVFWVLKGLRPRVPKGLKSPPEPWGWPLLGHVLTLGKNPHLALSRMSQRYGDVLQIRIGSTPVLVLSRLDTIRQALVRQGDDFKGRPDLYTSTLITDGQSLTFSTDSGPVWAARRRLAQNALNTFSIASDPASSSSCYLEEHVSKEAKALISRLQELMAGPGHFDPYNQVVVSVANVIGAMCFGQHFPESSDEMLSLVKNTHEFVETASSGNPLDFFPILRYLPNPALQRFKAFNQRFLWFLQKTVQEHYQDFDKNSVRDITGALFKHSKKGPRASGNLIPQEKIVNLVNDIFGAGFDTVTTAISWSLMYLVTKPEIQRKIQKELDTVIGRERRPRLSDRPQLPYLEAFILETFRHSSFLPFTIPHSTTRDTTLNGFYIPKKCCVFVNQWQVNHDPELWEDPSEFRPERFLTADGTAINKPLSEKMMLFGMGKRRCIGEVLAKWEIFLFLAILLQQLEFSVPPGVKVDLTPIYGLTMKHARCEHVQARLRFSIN

[5] = target: T1, Ribosomal protein S6 kinase beta-1; assay: Inhibition of S6K1 in ribosomal protein S6 by whole cell assay
[6] = Half life in human hepatocytes at 1 uM by LC/MS/MS analysis; type: ADME, cell-based, Liver, Hepatocyte
Method in brief: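 Stability measured in intact human hepatocytes, with remaining parent compound quantified by LC/MS/MS. Result expressed as half-life (T1/2) in minutes.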

T1 sequence (P23443 whole entry): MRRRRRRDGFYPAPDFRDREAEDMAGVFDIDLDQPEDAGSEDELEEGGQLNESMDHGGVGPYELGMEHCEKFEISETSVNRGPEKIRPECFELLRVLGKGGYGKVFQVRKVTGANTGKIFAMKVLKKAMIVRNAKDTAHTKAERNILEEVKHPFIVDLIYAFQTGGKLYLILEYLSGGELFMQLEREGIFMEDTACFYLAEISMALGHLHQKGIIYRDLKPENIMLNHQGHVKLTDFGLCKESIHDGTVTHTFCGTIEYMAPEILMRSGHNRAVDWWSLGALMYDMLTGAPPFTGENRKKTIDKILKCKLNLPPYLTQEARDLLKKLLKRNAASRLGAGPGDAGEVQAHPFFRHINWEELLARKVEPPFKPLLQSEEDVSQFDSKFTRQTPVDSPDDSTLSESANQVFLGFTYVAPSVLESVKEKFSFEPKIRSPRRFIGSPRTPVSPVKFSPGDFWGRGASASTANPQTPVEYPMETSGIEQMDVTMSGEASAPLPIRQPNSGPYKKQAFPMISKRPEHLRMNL

With `CC(C)(C)c1cc(C(=O)N2CCS(=O)(=O)CC2)c(NC(=O)Nc2ccc(Oc3cccnc3)cc2)s1` the IC50 [1] was 9000 nM.
Work on `CC(C)(C)c1cc(C(=O)N2CCS(=O)(=O)CC2)c(NC(=O)Nc2ccc(Oc3ccccc3F)cc2)s1` yielded an IC50 [1] of over 20000 nM.
With `CC(C)(C)c1cc(C(=O)NCc2ccccc2)c(NC(=O)Nc2ccc3[nH]ncc3c2)s1` the IC50 [1] was 201 nM.
Work on `CC(C)(C)c1cc(C(=O)N2CCS(=O)(=O)CC2)c(NC(=O)Nc2ccc3oc4cccnc4c3c2)s1` yielded an IC50 [1] of over 20000 nM.
`C[C@@H](O)c1cc(C(=O)NCCN(C)C)c(NC(=O)Nc2ccc3[nH]ncc3c2)s1` showed an IC50 [1] of 196 nM.
In the case of `CC(C)(C)c1ccc(NC(=O)Nc2ccc3[nH]ncc3c2)s1`, the solubility kinetic [2] is reported as 7 µg/mL (≈ 22.3 µM), the “inhibition (INH)” value [3] is reported as 0% and the IC50 [1] is reported as 19 nM. It also gave an inhibition at 3 µM (CYP2C9) of 52%, an inhibition at 3 µM (CYP3A4) of 4% and a half-life at 1 µM [4] of 0.917 h. The inhibition at 3 µM (CYP2D6) was 20% and the inhibition at 3 µM (CYP1A2) was 36%.
For `COc1ccccc1Oc1ccc(NC(=O)Nc2sc(C(C)(C)C)cc2C(=O)N2CCS(=O)(=O)CC2)cc1`, the IC50 [1] was over 20000 nM.
With `CN(C)CCNC(=O)c1cc(C2CC2)sc1NC(=O)Nc1ccc2[nH]ncc2c1` the IC50 [1] was 70 nM.
`CCc1cc(C(=O)NCCN(C)C)c(NC(=O)Nc2ccc3[nH]ncc3c2)s1` gave an IC50 [1] of 62 nM.
`CN(C)CCNC(=O)c1cc(-c2ccccc2)sc1NC(=O)Nc1ccc2[nH]ncc2c1` showed an IC50 [1] of 1900 nM.
In the case of `C[C@H](O)c1cc(C(=O)NCCN(C)C)c(NC(=O)Nc2ccc3[nH]ncc3c2)s1`, the IC50 [1] is reported as 379 nM.
In the case of `Cc1c(O)cccc1NC(=O)Nc1sc(C(C)(C)C)cc1C(=O)N1CCS(=O)(=O)CC1`, the IC50 [1] is reported as 4000 nM.
With `CN(C)CCNC(=O)c1cc(C(C)(C)C)sc1NC(=O)Nc1ccc2[nH]ncc2c1` the solubility kinetic [2] was 171 µg/mL (≈ 399 µM), the “inhibition (INH)” value [3] was 28% and the IC50 [1] was 15 nM. For the same molecule, the IC50 [5] was 521 nM, the inhibition at 3 µM (CYP2C9) was 0% and the inhibition at 3 µM (CYP3A4) was 0%. For the same molecule, the half-life at 1 µM [4] was 0.633 h, the inhibition at 3 µM (CYP2D6) was 7% and the half-life at 1 µM [6] was 2.08 h. For the same molecule, the inhibition at 3 µM (CYP1A2) was 18%.
Molecule `CC(C)(C)c1cc(C(=O)NCc2ccccc2F)c(NC(=O)Nc2ccc3[nH]ncc3c2)s1` has an IC50 [1] of 191 nM.
In the case of `CC(C)(C)c1cc(C(=O)NCCO)c(NC(=O)Nc2ccc3[nH]ncc3c2)s1`, the solubility kinetic [2] is reported as 41 µg/mL (≈ 102 µM), the “inhibition (INH)” value [3] is reported as 0% and the IC50 [1] is reported as 19 nM. For the same molecule, the inhibition at 3 µM (CYP2C9) was 30%, the inhibition at 3 µM (CYP3A4) was 0% and the half-life at 1 µM [4] was over 2 h. The inhibition at 3 µM (CYP2D6) was 9%, the half-life at 1 µM [6] was 4.38 h and the inhibition at 3 µM (CYP1A2) was 52%.
`CC(C)(C)c1cc(C(=O)N2CCS(=O)(=O)CC2)c(NC(=O)Nc2ccc3[nH]ncc3c2)s1` showed an IC50 [1] of 34 nM.
`Cc1cc(C(=O)NCCN(C)C)c(NC(=O)Nc2ccc3[nH]ncc3c2)s1` showed an IC50 [1] of 223 nM.
In the case of `COCCNC(=O)c1cc(C(C)(C)C)sc1NC(=O)Nc1ccc2[nH]ncc2c1`, the solubility kinetic [2] is reported as 10 µg/mL (≈ 24.1 µM), the “inhibition (INH)” value [3] is reported as 0% and the IC50 [1] is reported as 7 nM. It also gave an inhibition at 3 µM (CYP2C9) of 14%, an inhibition at 3 µM (CYP3A4) of 2% and a half-life at 1 µM [4] of over 2 h. It also gave an inhibition at 3 µM (CYP2D6) of 0%, a half-life at 1 µM [6] of 6.12 h and an inhibition at 3 µM (CYP1A2) of 45%.
`CC(C)(C)c1cc(C(=O)N2CCS(=O)(=O)CC2)c(NC(=O)Nc2ccc(Oc3ccncc3)cc2)s1` showed an IC50 [1] of over 20000 nM.
For `CC(C)(C)c1cc(C(=O)NC2CC2)c(NC(=O)Nc2ccc3[nH]ncc3c2)s1`, the solubility kinetic [2] was 10 µg/mL (≈ 25.2 µM), the “inhibition (INH)” value [3] was 0% and the IC50 [1] was 10 nM. It also gave an IC50 [5] of 685 nM, an inhibition at 3 µM (CYP2C9) of 11% and an inhibition at 3 µM (CYP3A4) of 11%. It also gave a half-life at 1 µM [4] of over 2 h, an inhibition at 3 µM (CYP2D6) of 12% and a half-life at 1 µM [6] of 2.3 h. For the same molecule, the inhibition at 3 µM (CYP1A2) was 40%.
In the case of `CC(C)c1cc(C(=O)NCCN(C)C)c(NC(=O)Nc2ccc3[nH]ncc3c2)s1`, the IC50 [1] is reported as 29 nM.
Work on `CC(C)(C)c1cc(C(=O)N2CCS(=O)(=O)CC2)c(NC(=O)Nc2ccc(Oc3ccccc3)cc2)s1` yielded an IC50 [1] of over 20000 nM.
For `CC(C)(C)c1cc(C(=O)N2CCOCC2)c(NC(=O)Nc2ccc3[nH]ncc3c2)s1`, the IC50 [1] was 207 nM.
